The source made the active and inactive calls.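 The calls were made as follows, unless noted: active = viability at or below 10% of carrier control in both of two separate runs; inconclusive = viability at or below 10% in only one of the two runs; inactive = the rest.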
Columns and labels:
[1] = Her2 expression decrease, cell viability multiplex – SKBR3 breast tumor cells, AlphaScreen, ATP viability, primary screen (AID 461;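 active = Her2 level under about 52% in both replicate screens, with viability over 70% of control, limit read from the data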;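 as to Her2 level: lower value means less Her2 protein in the cells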;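 as to viability: percent of carrier control wells set as 100% viability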); conditions: SKBR3 Her2 protein level, 18-24 h, measured here: SKBR3 viability, ATP luminescence, at 10 µM
[2] = biological target: Receptor tyrosine-protein kinase erbB-2 (Homo sapiens) (UniProt P04626); assay: as above; conditions: 18-24 h, at 10 µM, stronger effect = lower value
[3] = reduced viability of SK-BR-3 breast cancer cells – cell-based, 24 h, human, pilot screen (AID 572); conditions: SK-BR-3 viability, CellTiter-Glo luminescence, at 10 µM, stronger effect = lower value;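 also: compound exposure lasted between 18 and 24 h rather than exactly 24 h; 100% = carrier-treated control wells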
[4] = HUVEC growth inhibition – cell-based, human, primary screen (AID 575;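 active = viability at or below 30% in both replicate assays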;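 also: 100% = median of untreated cell wells with 0.1% DMSO on each plate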); conditions: HUVEC proliferation, CellTiter-Glo luminescence, 72 h; at 10 µM; stronger effect = lower value
Outline: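 Material: primary human umbilical vein endothelial cells / Schedule: 72 h exposure, 37 °C, 5% CO2, 30 min RT equilibration / Signal: ATP-based CellTiter-Glo luminescent read / Read-out basis: percent of median DMSO-control luminescence / Control set: 32 DMSO-only cell-control wells (high), 32 MePR drug-control wells (low) per plate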

[5] = H69AR cell proliferation blockers – human, duplicate replicates, primary screen (AID 580;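 active = viability at or under a set limit in both replicates, limit being median viability minus 3 SD, cut at about 48% in these data, passing the limit was not always enough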;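 also: 100% = mean luminescence of untreated wells and 0% = no signal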); conditions: H69AR lung tumor cells viability, ATP luminescence, 72 h; at 10 µM; stronger effect = lower value
[6] = MRP1 drug-resistance reversers in H69AR cells – cell-based, doxorubicin co-treatment, pilot screen (AID 601;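 active = viability loss from added drug above about 55%, and viability with drug at most 40%, in both replicates, limit read from the data, passing the limit was not always enough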); conditions: CellTiter-Glo, 72 h, at 10 µM; for differential viability (reversal): stronger effect = higher value
[7] = yeast transport mutant growth inhibition pilot in 384-well plates, post-Golgi transport modulator project (AID 636; in the data active = inhibition above about 31%); conditions: absorbance 615 nm, about 18 h, stronger effect = higher value
[8] = growth suppression of yeast trafficking mutant, preliminary HTS, modulators of trafficking downstream of Golgi apparatus project, 1536-format plate, OD 615 nm (AID 637; in the data active = inhibition above about 30%); conditions: yeast transport mutant growth, absorbance 615 nm, 18 h; stronger effect = higher value
[9] = H69AR cells + 2 uM doxorubicin, measured here: viability with 2 uM doxorubicin, stronger effect = lower value
[10] = H69AR cells, compound alone cytotoxicity

Sequence of Receptor tyrosine-protein kinase erbB-2 (Homo sapiens) (P04626 whole entry, looked up): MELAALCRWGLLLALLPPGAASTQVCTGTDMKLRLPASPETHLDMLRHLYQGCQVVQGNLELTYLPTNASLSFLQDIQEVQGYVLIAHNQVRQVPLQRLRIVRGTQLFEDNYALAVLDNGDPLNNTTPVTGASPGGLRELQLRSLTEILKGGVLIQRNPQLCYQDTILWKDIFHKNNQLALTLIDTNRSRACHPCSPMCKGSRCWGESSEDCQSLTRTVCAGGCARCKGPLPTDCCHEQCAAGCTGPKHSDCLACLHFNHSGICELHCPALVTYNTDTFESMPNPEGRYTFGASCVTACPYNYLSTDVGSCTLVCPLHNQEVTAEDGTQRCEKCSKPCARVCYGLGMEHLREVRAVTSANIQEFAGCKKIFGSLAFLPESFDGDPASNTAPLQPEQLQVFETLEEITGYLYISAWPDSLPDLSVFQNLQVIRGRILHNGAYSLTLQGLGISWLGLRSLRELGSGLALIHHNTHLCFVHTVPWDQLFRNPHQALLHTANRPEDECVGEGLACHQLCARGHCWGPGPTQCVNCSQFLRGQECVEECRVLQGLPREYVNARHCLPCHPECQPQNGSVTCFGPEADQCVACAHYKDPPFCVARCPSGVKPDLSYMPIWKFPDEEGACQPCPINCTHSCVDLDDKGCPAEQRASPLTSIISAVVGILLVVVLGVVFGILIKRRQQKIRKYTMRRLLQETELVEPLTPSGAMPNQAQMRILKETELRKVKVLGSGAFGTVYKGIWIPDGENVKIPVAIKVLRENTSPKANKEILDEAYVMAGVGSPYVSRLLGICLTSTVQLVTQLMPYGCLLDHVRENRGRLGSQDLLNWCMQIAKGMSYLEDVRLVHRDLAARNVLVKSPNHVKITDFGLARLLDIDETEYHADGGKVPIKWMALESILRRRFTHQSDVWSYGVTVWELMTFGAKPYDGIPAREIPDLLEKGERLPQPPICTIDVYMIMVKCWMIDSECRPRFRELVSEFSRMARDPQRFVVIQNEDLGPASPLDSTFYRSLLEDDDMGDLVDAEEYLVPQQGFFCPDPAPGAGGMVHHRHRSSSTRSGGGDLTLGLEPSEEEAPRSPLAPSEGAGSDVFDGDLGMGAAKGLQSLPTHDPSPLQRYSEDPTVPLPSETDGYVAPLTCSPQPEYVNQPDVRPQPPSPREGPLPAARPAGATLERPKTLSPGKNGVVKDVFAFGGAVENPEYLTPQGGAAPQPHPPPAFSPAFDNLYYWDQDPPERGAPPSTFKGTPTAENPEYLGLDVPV

Compound	viability [1] [%]	Her2 level [2]	viability [3]	viability [4]	viability [5]	differential viability (reversal) ([6]; H69AR cells + 2 uM doxorubicin)	viability [6, 9] [%]	viability [6, 10] [%]	inhibition [7]	inhibition [8]
CCOC(=O)c1ccccc1NC(=O)Cn1cnc2c(cnn2-c2ccc(OC)cc2)c1=O	89.5	91.5% (inactive)	89.5% (inactive)	81.4% (inactive)	101% (inactive)	1.5% (inactive)	99.7	101	-5.54% (inactive)	1.83% (inactive)
CCc1ccccc1NC(=O)CSc1ncn[nH]1	101	124% (inactive)	101% (inactive)	97.9% (inactive)	103% (inactive)	8.47% (inactive)	94	103	-1.82% (inactive)	-6.33% (inactive)
Cc1nc(N2CCc3ccccc32)[nH]c(=O)c1CCC(C)C	87.5	89% (inactive)	87.5% (inactive)	72.3% (inactive)	79.1% (inactive)	9.09% (inactive)	70	79.1	-2.99% (inactive)	6.17% (inactive)
COc1ccccc1-n1c(SCC(N)=O)nnc1-c1ccccc1	126	97% (inactive)	126% (inactive)	88.7% (inactive)	87.7% (inactive)	-0.18% (inactive)	87.8	87.7	-7.11% (inactive)	1.9% (inactive)
NC(=O)CSc1nnc(-c2ccc(O)cc2)n1Cc1ccco1	108	102% (inactive)	108% (inactive)	105% (inactive)	98.6% (inactive)	9.33% (inactive)	89.3	98.6	-6% (inactive)	4.68% (inactive)
CCn1c(C)cc(=S)c2ccccc21	114	99.5% (inactive)	114% (inactive)	98.6% (inactive)	91.2% (inactive)	3.92% (inactive)	87.3	91.2	1.22% (inactive)	-3.65% (inactive)
Cn1c(SCc2ccc3c(c2)OCO3)nnc1-c1ccccc1	99.5	108% (inactive)	99.5% (inactive)	99.1% (inactive)	96.2% (inactive)	11.7% (inactive)	84.4	96.2	1.45% (inactive)	-1.11% (inactive)
CCn1c(=O)c(=O)[nH]c2cc(C(=O)N3CCN(c4ccccc4F)CC3)ccc21	110	91.5% (inactive)	110% (inactive)	97.1% (inactive)	98.9% (inactive)	5.58% (inactive)	93.3	98.9	0.14% (inactive)	-0.16% (inactive)
COc1ccc(N2CCC(CNS(=O)(=O)c3cccc(C(F)(F)F)c3)C2)cc1 (stereo not given)	98	95% (inactive)	98% (inactive)	84.5% (inactive)	86.7% (inactive)	-2.23% (inactive)	88.9	86.7	-2.63% (inactive)	16.6% (inactive)
Cc1ccc(-c2[nH]nc3c2C(c2ccc(OC(=O)N4CCOCC4)cc2)C(C#N)=C(N)O3)cc1 (stereo not given)	89	93% (inactive)	89% (inactive)	106% (inactive)	85.5% (inactive)	-10.4% (inactive)	96	85.5	-5.26% (inactive)	-11.4% (inactive)
COC(=O)C1=C(C)NC(=O)C1(NC(=O)CN1CCCC1=O)C(F)(F)F (stereo not given)	116	91% (inactive)	116% (inactive)	105% (inactive)	101% (inactive)	3.15% (inactive)	98.3	101	-4.34% (inactive)	-6.03% (inactive)
CCOc1cc(-c2nc(-c3ccc(C)nc3OCC)no2)cc(OCC)c1OCC	91.5	108% (inactive)	91.5% (inactive)	82.2% (inactive)	94.8% (inactive)	-3.25% (inactive)	98	94.8	2% (inactive)	3.44% (inactive)
Cc1cnc(-c2nnc(N(C)C(=O)C3CCOC3)s2)cn1 (stereo not given)	90.5	89.5% (inactive)	90.5% (inactive)	98.2% (inactive)	101% (inactive)	17% (inactive)	84.4	101	-1.45% (inactive)	-10.9% (inactive)
COC(=O)c1c(O)ccc(Oc2ccccc2)c1C(=O)OC	104	119% (inactive)	104% (inactive)	95.9% (inactive)	85.3% (inactive)	-1.09% (inactive)	86.4	85.3	-4.49% (inactive)	-4.67% (inactive)
Cc1ccc(Cl)cc1NC(=O)CSc1nnc(C)n1-c1ccccc1	90	79% (inactive)	90% (inactive)	91% (inactive)	86.6% (inactive)	6.06% (inactive)	80.6	86.6	-2.63% (inactive)	0.65% (inactive)
O=C(CN1C(=O)c2ccccc2S1(=O)=O)NCc1ccccn1	94	92% (inactive)	94% (inactive)	86.1% (inactive)	98.5% (inactive)	0.67% (inactive)	97.8	98.5	-1.43% (inactive)	1.11% (inactive)
